CHRM5 antagonist – antagonists of human muscarinic M5 receptor (CHRM5); P08912; hit rate 0.59% among 360,000; CHO-hM5 cells, Fluo-8 calcium fluorescence, ACh EC80; inhibition, % at 3 µM;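 active = inhibition above a per-plate cutoff, the mean of that plate's test compounds plus 3 SD, cut at about 27% in these data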;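 also: 0% = acetylcholine EC80 with DMSO and 100% = DMSO without agonist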
Target sequence (P08912 whole entry, looked up): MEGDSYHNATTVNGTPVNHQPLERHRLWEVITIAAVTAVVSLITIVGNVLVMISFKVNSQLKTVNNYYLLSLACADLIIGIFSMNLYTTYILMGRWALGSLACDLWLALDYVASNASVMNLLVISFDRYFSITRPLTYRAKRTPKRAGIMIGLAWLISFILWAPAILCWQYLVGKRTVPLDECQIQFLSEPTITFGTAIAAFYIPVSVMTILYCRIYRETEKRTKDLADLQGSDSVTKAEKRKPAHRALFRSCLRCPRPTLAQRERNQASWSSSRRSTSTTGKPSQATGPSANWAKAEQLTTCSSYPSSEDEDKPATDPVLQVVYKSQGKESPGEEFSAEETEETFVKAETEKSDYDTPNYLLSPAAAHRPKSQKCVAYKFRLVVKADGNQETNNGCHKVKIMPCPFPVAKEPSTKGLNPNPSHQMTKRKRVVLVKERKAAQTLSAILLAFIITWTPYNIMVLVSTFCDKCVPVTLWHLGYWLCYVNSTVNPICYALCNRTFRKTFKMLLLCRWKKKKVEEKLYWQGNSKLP
CHRM4 antagonist – blocks acetylcholine activation of human M4 receptor | CHO-hM4 cells, ACh EC80, Fluo-8 calcium fluorescence | hit rate 0.73% among 360,000 | AID 624125 | P08173 | inhibition, % at 3 µM;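 active = inhibition above its plate's cutoff, the mean inhibition of sample wells plus 3 SD, cut at about 27% in these data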;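 also: 0% = acetylcholine EC80 with DMSO and 100% = DMSO without agonist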
M4 ag – CHRM4 agonism in calcium assay; P08173; CHO-K1 hM4/Gqi5, Fluo-8 calcium fluorescence; vehicle 0%, full acetylcholine response 100%; activation, % at 3 µM; hit rate 0.14% among 360,000; AID 624127;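 active = activation above the run mean over all test wells plus 3 SD, cut at about 32% in these data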;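 also: peak over basal fluorescence ratio per well then scaled between controls; 0% = DMSO wells and 100% = acetylcholine at EC100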
CHRM4 PAM – positive allosteric modulators of human muscarinic M4 receptor; CHO-K1 hM4/Gqi5, Fluo-8 calcium fluorescence, ACh EC20; 0% = ACh EC20, 100% = maximal ACh; AID 624126; P08173; activation, % at 3 µM; hit rate 0.4% among 360,000;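 active = activation above its plate's cutoff, the mean activation of sample wells plus 3 SD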
CHRM5 PAM – potentiates acetylcholine response at human M5 receptor; P08912; CHO-K1 hM5, Fluo-8 calcium, ACh EC20 PAM; 0% = ACh EC20, 100% = ACh EC100; activation, % at 3 µM; hit rate 0.3% among 360,000;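 active = activation above the run cutoff, the mean activation of all test compounds plus 3 SD, cut at about 18% in these data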
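System: CHO-K1 cell line with stable human muscarinic M5 receptor expression | Also added: EC20 acetylcholine as agonist stimulus | Compound: One concentration, 3 µM final (nominal) | Timing: Fluo-8 loading 80 min at 37 °C plus 30 min room temperature | Measured by: Fluo-8 calcium dye fluorescence, kinetic read | Read-out basis: % activation, ACh-normalized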
CHRM5 agonist – CHRM5 agonism in calcium assay | CHO-K1 hM5 cells, Fluo-8 calcium fluorescence; 0% DMSO wells, 100% maximal acetylcholine response | activation, % at 3 µM | hit rate 0.19% among 360,000 | P08912 | AID 624037;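 active = activation above the run's mean over test compounds plus 3 SD, cut at about 23% in these data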;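 also: signal is peak over basal fluorescence ratio across the kinetic read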
The depositor's hits bear a star. Most compounds without a hit are left out; they make up all but 1.8% or so of the library.

SMILES	CHRM5 antagonist	CHRM4 antagonist	M4 ag	CHRM4 PAM	CHRM5 PAM	CHRM5 agonist
CCCCNc1c(-c2ccc(-c3ccc(OC)cc3)c(OC)c2)nc2ccccn12	19	36*	12	-16	-29	-5
Cc1cccc(C)c1NC(=O)CS(=O)CC(=O)Nc1ccc(F)cc1F (stereo not given)	0	-1	1	3	-2	1
O=C1c2cccc3c([N+](=O)[O-])ccc(c23)C(=O)N1c1ccc(Cl)cn1	25	32*	4	-13	-20	-7
COc1cc(C#N)ccc1OCC(=O)Nc1cccc(S(=O)(=O)N(C)c2ccccc2)c1	6	-8	21	-11	-27	-2
Cc1ccc(C(=O)NCCCNC(=O)Cc2ccccc2)cn1	5	-2	0	2	8	-2
CCOc1ccc(N2CC(C(=O)N3CCN(c4ccccn4)CC3)CC2=O)cc1 (stereo not given)	8	-2	2	5	-1	2
Fc1ccc(C2N(c3ccccc3)C(=S)N3CCCN23)cc1 (stereo not given)	8	11	-1	-23	-4	-18
O=C(Cn1c(=O)cnc2ccccc21)Nc1ccccc1N1CCOCC1	-34	1	2	5	28*	3
COc1ccc(COCC(O)CN(Cc2ccccc2)C(C)C)cc1OC (stereo not given)	5	-15	0	9	-3	-10
Cc1nn(Cc2c(Cl)cccc2Cl)c(C)c1NC(=O)CCCn1nc(C)c([N+](=O)[O-])c1C	4	-1	6	-5	-7	-2
COc1ccc(CCNC(=O)c2ccc(CSc3ccc(Cl)cc3)o2)cc1OC	22	30*	23	-13	-25	4
CCN(CC)CCCn1c(C)cc2c(c1=O)C(c1cc(OC)c(OC)cc1OC)C(C#N)=C(N)O2 (stereo not given)	0	30*	1	-13	-3	-6
CC1=Nn2c(nnc2C2CCCCC2)SC1	-2	10	0	31*	10	3
CCOC(=O)C1(C)CCCN(C(=O)c2c(-c3ccccc3)noc2C)C1 (stereo not given)	4	-7	1	2	0	-1
CN1\C(=C/C=C/C=C/C=[N+](C)C)C(C)(C)c2ccccc21	9	21	8	-14	-9	38*
COc1ccccc1N1CCN(c2nc(-c3ccccc3)cc(C(F)(F)F)n2)CC1	-20	-4	1	10	27*	-1
COc1cccc(CNC(=O)CN(C)S(=O)(=O)c2cnc[nH]2)c1	-11	-14	1	4	20*	0
CCCCCCCC[n+]1cccc2c3ccccc3ccc21	36*	65*	0	-25	-18	-14
Cc1cccnc1C(NC(=O)C1CCN(Cc2ccc(Oc3ccccc3)cc2)CC1)c1ccccc1 (stereo not given)	16	29*	3	-13	-19	-3
Cc1nc(NC(=O)c2ccccc2)sc1-c1cc(C(=O)O)nn1Cc1ccccc1	-3	-7	0	3	3	0
CCn1nnnc1NCc1ccc(N2CCCC2)cc1	14	35*	1	-24	-7	-10
NC(=O)CC(NC(=O)Cc1cccc2ccccc12)c1ccc(NC2CCCC2)c([N+](=O)[O-])c1 (stereo not given)	3	1	1	3	-2	2
COc1ccccc1N1CCN(CCCCCCOc2ccc(F)cc2)CC1	39*	2	5	-12	-19	-6
O=C(OCCN1CCCC1)C1(c2ccccc2)CCCC1	99*	94*	2	-23	-23	-8
O=C(CN1C(=O)COc2ccccc21)c1cccc(Cl)c1	4	31*	0	-16	-9	-9
SMILES	CHRM5 antagonist	CHRM4 antagonist	M4 ag	CHRM4 PAM	CHRM5 PAM	CHRM5 agonist
O=C(CC(c1ccccc1)c1cc(Cl)ccc1O)N1CCCC1 (stereo not given)	8	3	-1	-16	-4	-15
Cc1cccc2sc(N(CCCN(C)C)C(=O)c3ccco3)nc12	49*	73*	7	-55	-38	-14
CC1(C)CCN2CCC(C)(C)c3c(O)ccc1c32	41*	26	30	-13	-16	95*
CC(C)CCNc1nc(N)c([N+](=O)[O-])c(NCCO)n1	-14	-12	1	19	19*	19
Cc1ccccc1CN1CCN(CC2CC3C=CC2C3)CC1 (stereo not given)	6	44*	2	-21	-16	-6
O=S(=O)(c1cc(Br)ccc1Br)N1CCCCCC1	1	-39	-3	2	-1	-4
Cc1nc(N)sc1C(=O)N/N=C/c1ccccc1[N+](=O)[O-]	-11	-11	3	22*	12	1
Cc1ccccc1C(=O)NCC(=O)NNC(=O)CCN1CCN(c2ccccc2)CC1	2	4	1	5	0	-4
Cc1ccccc1SCC(=O)OCC(=O)Nc1sccc1C(N)=O	40*	31*	19	-12	-19	9
CNS(=O)(=O)c1cc(NC(=O)CCNC(=O)c2ccco2)ccc1C	27*	-3	0	4	1	-3
CC1(C(=O)NCc2ccccc2)CN(S(C)(=O)=O)CC(=O)N1Cc1cccc(C(F)(F)F)c1 (stereo not given)	-4	-16	9	2	-3	2
O=[N+]([O-])c1ccc(N/N=C/c2c[nH]c3ccccc23)cc1	28*	21	17	-10	-18	3
Cc1ccccc1C(=O)NNC(=S)NC(=O)c1cccs1	15	9	39*	-13	-11	15
CCOC(=O)c1cnc2ccccc2c1NCCO	0	0	0	5	-10	-12
Cc1ccc(Cl)cc1NC(=O)CSc1sc2c(O)cc(=O)[nH]c2c1C#N	14	4	1	-1	-5	-4
COc1cccc(C(=O)NCCSCc2ccccc2Cl)c1	-7	-9	2	-5	18*	-6
CCN1C[C@@H]2[C@@H]3C(=O)N(Cc4ccccc4)C(=O)[C@@H]3[C@](CC)(C1=O)N2C(=O)c1ccc(F)cc1	15	1	0	2	-5	0
O=C(Cn1c(=O)oc2ccc(Cl)cc21)Nc1ccon1	15	0	0	1	-4	-4
Cc1ccc(NC(=O)COC(=O)CCC(=O)c2cccs2)cc1S(=O)(=O)N1CCOCC1	-3	32*	12	20	9	-1
CC(=O)c1c(C)nc2ccc(Br)cc2c1-c1ccccc1	-4	-9	0	7	-1	-2
